Test results published in ChEMBL document CHEMBL4689842, “EUbOPEN Chemogenomics Library wave 1” (2021).

Test system: U2OS
Experiment: Multiplex assay against U2OS
Type: toxicity, cell-based
Settings: human
Method in brief: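 Cells were classed with CellPathfinder machine-learning gating, first as Hoechst high-intensity objects or normal cells, then (normal cells) as healthy, pyknosed or fragmented nuclei, and finally (pyknosed cells) as mitotic or apoptotic. Staining of live cells at seeding used Hoechst33342, BioTracker Green Microtubule Cytoskeleton Dye, MitoTracker Red and Annexin V Alexa Fluor 680, with imaging on a CQ1 microscope at 37°C and 5% CO2 after compound addition. Tubulin, mitochondrial-mass and membrane-permeability phenotypes are per cents of healthy-nucleus cells.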

[1] = 12 h, 1 µM, compound concentration 1 uM, replicate 1
[2] = 12 h, 1 µM, compound concentration 1 uM, replicate 2
[3] = 12 h, 10 µM, compound concentration 10 uM, replicate 1
[4] = 12 h, 10 µM, compound concentration 10 uM, replicate 2
[5] = 24 h, 1 µM, compound concentration 1 uM, replicate 1
[6] = 24 h, 1 µM, compound concentration 1 uM, replicate 2
[7] = 24 h, 10 µM, compound concentration 10 uM, replicate 1
[8] = 24 h, 10 µM, compound concentration 10 uM, replicate 2
[9] = 48 h, 1 µM, compound concentration 1 uM, replicate 1
[10] = 48 h, 1 µM, compound concentration 1 uM, replicate 2
[11] = 48 h, 10 µM, compound concentration 10 uM, replicate 1
[12] = 48 h, 10 µM, compound concentration 10 uM, replicate 2

CC(C)OC(=O)N1CCC(Oc2ncnc3c2cnn3-c2ccc(S(C)(=O)=O)cc2F)CC1
Population Apoptotic (%) [1]: 57%
Population Fragmented Nuclei (%) [1]: 11%
Population Healthy Nuclei (%) [1]: 80%
Population Hoechst High Intensity Objects (%) [1]: 6%
Population Membrane Permeable-Phenotype (%) [1]: 6%
Population Mitochondria Different-Phenotype (%) [1]: 8%
Population Mitotic Cells (%) [1]: 42%
Population Normal (%) [1]: 93%
Population Pyknosed Nuclei (%) [1]: 7%
Population Tubulin-Different-Phenotype (%) [1]: 12%
Total Cell Count [1]: 95
Population Apoptotic (%) [2]: 33%
Population Fragmented Nuclei (%) [2]: 5%
Population Healthy Nuclei (%) [2]: 91%
Population Hoechst High Intensity Objects (%) [2]: 7%
Population Membrane Permeable-Phenotype (%) [2]: 4%
Population Mitotic Cells (%) [2]: 66%
Population Normal (%) [2]: 92%
Population Pyknosed Nuclei (%) [2]: 3%
Population Tubulin-Different-Phenotype (%) [2]: 7%
Total Cell Count [2]: 97
Population Apoptotic (%) [3]: 20%
Population Fragmented Nuclei (%) [3]: 11%
Population Healthy Nuclei (%) [3]: 77%
Population Hoechst High Intensity Objects (%) [3]: 6%
Population Membrane Permeable-Phenotype (%) [3]: 6%
Population Mitochondria Different-Phenotype (%) [3]: 19%
Population Mitotic Cells (%) [3]: 79%
Population Normal (%) [3]: 93%
Population Pyknosed Nuclei (%) [3]: 11%
Population Tubulin-Different-Phenotype (%) [3]: 24%
Total Cell Count [3]: 221
Population Apoptotic (%) [4]: 18%
Population Fragmented Nuclei (%) [4]: 5%
Population Membrane Permeable-Phenotype (%) [4]: 0%
Population Mitochondria Different-Phenotype (%) [4]: 5%
Population Mitotic Cells (%) [4]: 81%
Population Pyknosed Nuclei (%) [4]: 16%
Population Tubulin-Different-Phenotype (%) [4]: 28%
Total Cell Count [4]: 72
Population Apoptotic (%) [5]: 57%
Population Fragmented Nuclei (%) [5]: 10%
Population Healthy Nuclei (%) [5]: 83%
Population Hoechst High Intensity Objects (%) [5]: 6%
Population Membrane Permeable-Phenotype (%) [5]: 5%
Population Mitochondria Different-Phenotype (%) [5]: 5%
Population Mitotic Cells (%) [5]: 42%
Population Normal (%) [5]: 93%
Population Pyknosed Nuclei (%) [5]: 6%
Population Tubulin-Different-Phenotype (%) [5]: 11%
Total Cell Count [5]: 123
Population Apoptotic (%) [6]: 50%
Population Fragmented Nuclei (%) [6]: 4%
Population Healthy Nuclei (%) [6]: 86%
Population Hoechst High Intensity Objects (%) [6]: 2%
Population Mitochondria Different-Phenotype (%) [6]: 4%
Population Mitotic Cells (%) [6]: 50%
Population Normal (%) [6]: 97%
Population Pyknosed Nuclei (%) [6]: 8%
Population Tubulin-Different-Phenotype (%) [6]: 9%
Total Cell Count [6]: 116
Population Apoptotic (%) [7]: 20%
Population Fragmented Nuclei (%) [7]: 10%
Population Healthy Nuclei (%) [7]: 79%
Population Hoechst High Intensity Objects (%) [7]: 4%
Population Membrane Permeable-Phenotype (%) [7]: 1%
Population Mitochondria Different-Phenotype (%) [7]: 14%
Population Mitotic Cells (%) [7]: 79%
Population Normal (%) [7]: 95%
Population Pyknosed Nuclei (%) [7]: 10%
Population Tubulin-Different-Phenotype (%) [7]: 13%
Total Cell Count [7]: 248
Population Apoptotic (%) [8]: 33%
Population Fragmented Nuclei (%) [8]: 5%
Population Healthy Nuclei (%) [8]: 87%
Population Hoechst High Intensity Objects (%) [8]: 2%
Population Mitochondria Different-Phenotype (%) [8]: 2%
Population Mitotic Cells (%) [8]: 66%
Population Normal (%) [8]: 97%
Population Pyknosed Nuclei (%) [8]: 6%
Population Tubulin-Different-Phenotype (%) [8]: 31%
Total Cell Count [8]: 93
Population Apoptotic (%) [9]: 27%
Population Fragmented Nuclei (%) [9]: 6%
Population Healthy Nuclei (%) [9]: 83%
Population Hoechst High Intensity Objects (%) [9]: 4%
Population Membrane Permeable-Phenotype (%) [9]: 1%
Population Mitotic Cells (%) [9]: 72%
Population Normal (%) [9]: 95%
Population Pyknosed Nuclei (%) [9]: 9%
Population Tubulin-Different-Phenotype (%) [9]: 5%
Total Cell Count [9]: 193
Population Apoptotic (%) [10]: 30%
Population Fragmented Nuclei (%) [10]: 5%
Population Healthy Nuclei (%) [10]: 88%
Population Hoechst High Intensity Objects (%) [10]: 2%
Population Membrane Permeable-Phenotype (%) [10]: 7%
Population Mitochondria Different-Phenotype (%) [10]: 10%
Population Mitotic Cells (%) [10]: 69%
Population Normal (%) [10]: 97%
Population Pyknosed Nuclei (%) [10]: 6%
Population Tubulin-Different-Phenotype (%) [10]: 9%
Total Cell Count [10]: 199
Population Apoptotic (%) [11]: 35%
Population Fragmented Nuclei (%) [11]: 5%
Population Healthy Nuclei (%) [11]: 82%
Population Hoechst High Intensity Objects (%) [11]: 2%
Population Membrane Permeable-Phenotype (%) [11]: 2%
Population Mitochondria Different-Phenotype (%) [11]: 13%
Population Mitotic Cells (%) [11]: 64%
Population Normal (%) [11]: 97%
Population Pyknosed Nuclei (%) [11]: 11%
Population Tubulin-Different-Phenotype (%) [11]: 8%
Total Cell Count [11]: 324
Population Apoptotic (%) [12]: 40%
Population Fragmented Nuclei (%) [12]: 3%
Population Healthy Nuclei (%) [12]: 92%
Population Hoechst High Intensity Objects (%) [12]: 1%
Population Mitochondria Different-Phenotype (%) [12]: 12%
Population Mitotic Cells (%) [12]: 60%
Population Normal (%) [12]: 98%
Population Pyknosed Nuclei (%) [12]: 3%
Population Tubulin-Different-Phenotype (%) [12]: 37%
Total Cell Count [12]: 157

CC(C)NC(=O)N1CC[C@H](NC2=Nc3cc(F)ccc3N(CC(F)F)c3ccc(Cl)cc32)C1
Population Apoptotic (%) [1]: 50%
Population Fragmented Nuclei (%) [1]: 11%
Population Healthy Nuclei (%) [1]: 75%
Population Hoechst High Intensity Objects (%) [1]: 7%
Population Membrane Permeable-Phenotype (%) [1]: 7%
Population Mitochondria Different-Phenotype (%) [1]: 8%
Population Mitotic Cells (%) [1]: 50%
Population Normal (%) [1]: 92%
Population Pyknosed Nuclei (%) [1]: 13%
Population Tubulin-Different-Phenotype (%) [1]: 19%
Total Cell Count [1]: 469
Population Apoptotic (%) [2]: 33%
Population Fragmented Nuclei (%) [2]: 5%
Population Healthy Nuclei (%) [2]: 89%
Population Hoechst High Intensity Objects (%) [2]: 9%
Population Membrane Permeable-Phenotype (%) [2]: 4%
Population Mitochondria Different-Phenotype (%) [2]: 18%
Population Mitotic Cells (%) [2]: 66%
Population Normal (%) [2]: 90%
Population Pyknosed Nuclei (%) [2]: 5%
Population Tubulin-Different-Phenotype (%) [2]: 14%
Total Cell Count [2]: 293
Population Apoptotic (%) [3]: 47%
Population Fragmented Nuclei (%) [3]: 11%
Population Healthy Nuclei (%) [3]: 72%
Population Hoechst High Intensity Objects (%) [3]: 11%
Population Membrane Permeable-Phenotype (%) [3]: 4%
Population Mitochondria Different-Phenotype (%) [3]: 52%
Population Mitotic Cells (%) [3]: 52%
Population Normal (%) [3]: 88%
Population Pyknosed Nuclei (%) [3]: 15%
Population Tubulin-Different-Phenotype (%) [3]: 89%
Total Cell Count [3]: 96
Population Apoptotic (%) [4]: 0%
Population Fragmented Nuclei (%) [4]: 6%
Population Healthy Nuclei (%) [4]: 81%
Population Hoechst High Intensity Objects (%) [4]: 13%
Population Membrane Permeable-Phenotype (%) [4]: 13%
Population Mitochondria Different-Phenotype (%) [4]: 63%
Population Mitotic Cells (%) [4]: 100%
Population Normal (%) [4]: 86%
Population Pyknosed Nuclei (%) [4]: 11%
Population Tubulin-Different-Phenotype (%) [4]: 58%
Total Cell Count [4]: 62
Population Apoptotic (%) [5]: 53%
Population Fragmented Nuclei (%) [5]: 9%
Population Healthy Nuclei (%) [5]: 78%
Population Hoechst High Intensity Objects (%) [5]: 6%
Population Membrane Permeable-Phenotype (%) [5]: 10%
Population Mitochondria Different-Phenotype (%) [5]: 28%
Population Mitotic Cells (%) [5]: 46%
Population Normal (%) [5]: 93%
Population Pyknosed Nuclei (%) [5]: 12%
Population Tubulin-Different-Phenotype (%) [5]: 21%
Total Cell Count [5]: 453
Population Apoptotic (%) [6]: 50%
Population Fragmented Nuclei (%) [6]: 5%
Population Healthy Nuclei (%) [6]: 88%
Population Membrane Permeable-Phenotype (%) [6]: 6%
Population Mitochondria Different-Phenotype (%) [6]: 19%
Population Mitotic Cells (%) [6]: 50%
Population Pyknosed Nuclei (%) [6]: 5%
Population Tubulin-Different-Phenotype (%) [6]: 9%
Total Cell Count [6]: 281
Population Apoptotic (%) [7]: 56%
Population Fragmented Nuclei (%) [7]: 14%
Population Healthy Nuclei (%) [7]: 61%
Population Hoechst High Intensity Objects (%) [7]: 6%
Population Membrane Permeable-Phenotype (%) [7]: 15%
Population Mitochondria Different-Phenotype (%) [7]: 61%
Population Mitotic Cells (%) [7]: 43%
Population Normal (%) [7]: 93%
Population Pyknosed Nuclei (%) [7]: 23%
Population Tubulin-Different-Phenotype (%) [7]: 79%
Total Cell Count [7]: 112
Population Apoptotic (%) [8]: 83%
Population Fragmented Nuclei (%) [8]: 13%
Population Healthy Nuclei (%) [8]: 73%
Population Hoechst High Intensity Objects (%) [8]: 10%
Population Membrane Permeable-Phenotype (%) [8]: 6%
Population Mitochondria Different-Phenotype (%) [8]: 57%
Population Mitotic Cells (%) [8]: 16%
Population Normal (%) [8]: 90%
Population Pyknosed Nuclei (%) [8]: 13%
Population Tubulin-Different-Phenotype (%) [8]: 51%
Total Cell Count [8]: 75
Population Apoptotic (%) [9]: 52%
Population Fragmented Nuclei (%) [9]: 10%
Population Healthy Nuclei (%) [9]: 77%
Population Membrane Permeable-Phenotype (%) [9]: 3%
Population Mitochondria Different-Phenotype (%) [9]: 23%
Population Mitotic Cells (%) [9]: 47%
Population Pyknosed Nuclei (%) [9]: 11%
Population Tubulin-Different-Phenotype (%) [9]: 23%
Total Cell Count [9]: 499
Population Apoptotic (%) [10]: 25%
Population Fragmented Nuclei (%) [10]: 4%
Population Healthy Nuclei (%) [10]: 87%
Population Hoechst High Intensity Objects (%) [10]: 6%
Population Membrane Permeable-Phenotype (%) [10]: 10%
Population Mitochondria Different-Phenotype (%) [10]: 26%
Population Mitotic Cells (%) [10]: 75%
Population Normal (%) [10]: 93%
Population Pyknosed Nuclei (%) [10]: 7%
Population Tubulin-Different-Phenotype (%) [10]: 22%
Total Cell Count [10]: 259
Population Apoptotic (%) [11]: 82%
Population Fragmented Nuclei (%) [11]: 23%
Population Healthy Nuclei (%) [11]: 47%
Population Hoechst High Intensity Objects (%) [11]: 6%
Population Membrane Permeable-Phenotype (%) [11]: 20%
Population Mitochondria Different-Phenotype (%) [11]: 44%
Population Mitotic Cells (%) [11]: 17%
Population Normal (%) [11]: 93%
Population Pyknosed Nuclei (%) [11]: 29%
Population Tubulin-Different-Phenotype (%) [11]: 76%
Total Cell Count [11]: 160
Population Apoptotic (%) [12]: 69%
Population Fragmented Nuclei (%) [12]: 13%
Population Healthy Nuclei (%) [12]: 60%
Population Hoechst High Intensity Objects (%) [12]: 13%
Population Membrane Permeable-Phenotype (%) [12]: 41%
Population Mitochondria Different-Phenotype (%) [12]: 61%
Population Mitotic Cells (%) [12]: 30%
Population Normal (%) [12]: 86%
Population Pyknosed Nuclei (%) [12]: 25%
Population Tubulin-Different-Phenotype (%) [12]: 58%
Total Cell Count [12]: 115
